# Screening results (PubChem)
# OX1R antag-1: OX1R (human) antagonism; OX1R-expressing cells, FRET antagonist read-out; AID 485270; inhibition, % at 6.6 µM; 330,000 compounds, 1.8% hits; in the data active = inhibition mostly above about 38%, no sharp cut-off; inactive = mostly below about 40%;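 also: 0% = agonist challenge alone and 100% = reference antagonist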
# OX1R antag-2: human HCRTR1 antagonism | O43613 | CHO/OX1R cells, Fluo-8 calcium fluorescence, orexin A | inhibition, % at 5 µM | 330,000 compounds, 0.43% hits;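 active = inhibition above its plate's threshold, mean inhibition of all tested compounds on the plate plus 3 SD, cut at about 37% in these data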;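 also: 0% = orexin A challenge wells and 100% = SB-334867-A antagonist wells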
# GPR7 antag: human neuropeptides B/W receptor 1 antagonism; inhibition, % at 4.4 µM; AID 1861; P48145; GPR7-expressing cells, fluorescence antagonist assay; 290,000 compounds, 1.1% hits; in the data active = inhibition above about 16%, passing the limit was not always enough;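 also: cells stimulated with the agonist NPW; 0% = agonist with vehicle and 100% = vehicle without agonist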
# Target sequence (P48145 whole entry, looked up): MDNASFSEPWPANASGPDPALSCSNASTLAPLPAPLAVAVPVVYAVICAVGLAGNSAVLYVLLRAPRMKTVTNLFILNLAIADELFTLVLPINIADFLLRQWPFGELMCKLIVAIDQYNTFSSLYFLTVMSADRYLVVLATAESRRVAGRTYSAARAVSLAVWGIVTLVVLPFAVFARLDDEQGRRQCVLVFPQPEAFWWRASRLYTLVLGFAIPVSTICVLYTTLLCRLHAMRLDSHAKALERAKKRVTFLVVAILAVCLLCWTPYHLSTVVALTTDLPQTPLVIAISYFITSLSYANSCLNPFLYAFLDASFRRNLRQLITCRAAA
# CHO parental Ca: counter-screen for OX1R antagonists: effect in parental CHO cells; parental CHO-K1, ATP-induced calcium, Fluo-8 fluorescence; inhibition, % at 5.6 µM; 330,000 compounds, 0.63% hits;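 active = inhibition above that plate's mean sample inhibition plus 3 SD, cut at about 26% in these data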;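 also: 0% = ATP-challenged DMSO wells and 100% = DMSO wells without ATP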
#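 Assay system – parental CHO cells · Reagent – ATP stimulus · Detection – intracellular calcium via Fluo-8 no-wash fluorescent dye · Evaluation – percent inhibition of ATP-evoked calcium rise, normalized to controls · Controls – ATP wells versus no-ATP DMSO wells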
# GalR3 antagonist: antagonists of human GalR3; inhibition, % at 3 µM; AID 651719; 360,000 compounds, 0.44% hits; O60755; HEK293 GalR3-CNG cAMP membrane potential fluorescence; galR3 body fused to GalR1 C-terminus;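 active = inhibition above the screen-wide average plus 3 SD, cut at about 13% in these data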;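 also: forskolin and galanin both at EC90 stimulate the cells; cAMP rise reported by CNG channel membrane potential dye signal; 0% = forskolin plus galanin with DMSO and 100% = forskolin alone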
# Target sequence (O60755 1-299 limits assumed): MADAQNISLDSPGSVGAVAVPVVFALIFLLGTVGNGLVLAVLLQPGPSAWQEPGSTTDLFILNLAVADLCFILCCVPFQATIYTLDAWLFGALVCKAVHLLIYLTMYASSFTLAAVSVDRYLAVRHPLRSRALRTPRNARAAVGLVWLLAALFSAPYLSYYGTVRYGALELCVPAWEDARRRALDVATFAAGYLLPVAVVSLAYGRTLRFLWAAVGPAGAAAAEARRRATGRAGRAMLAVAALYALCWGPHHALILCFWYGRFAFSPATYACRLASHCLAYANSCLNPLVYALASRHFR
# * marks the source's active call; other numbers are inactive results; x = not tested or not shown. Most compounds without a hit are left out; they make up all but 3.1% or so of the library.
SMILES,OX1R antag-1,OX1R antag-2,GPR7 antag,CHO parental Ca,GalR3 antagonist
O=C(Nc1ccccc1N1CCN(C(=O)c2ccccc2)CC1)c1ccc(Cl)cc1,11.8,-33.7,4.0,-29.0,-9.4
Cc1ccc(NC(=S)NCc2ccc3c(c2)OCO3)cc1C,4.0,-11.2,-10.5,-16.9,-5.2
CC(=O)c1ccc(NC(=O)Cn2cnc(S(=O)(=O)N3CCc4ccccc43)c2)cc1,8.5,3.8,-4.1,-5.5,-8.6
COCc1[nH]nc2c1C(c1ccccc1)N(Cc1ccccc1)C2=O (stereo not given),x,x,x,x,-1.4
Cc1cc(C)cc(NS(=O)(=O)c2cnc(Cl)c(Cl)c2)c1,30.1,52.5*,-10.7,94.7*,0.3
COC(=O)c1ccc2c(c1)C(C)(C)C(/C=C/c1ccc(OC)c(OC)c1OC)=[N+]2C,6.6,4.6,2.8,7.8,9.2
Cc1ccc(S(=O)(=O)Oc2ccc(/C=N/NC(=O)c3nn(C)cc3[N+](=O)[O-])cc2)cc1,17.0,0.1,14.5,-14.2,-4.8
CCCCn1c(SCc2nc(N)nc(Nc3ccccc3C)n2)nc2ccccc2c1=O,70.5*,7.5,6.7,-18.9,-0.9
OC(c1ccc(F)cc1)C(CN1CCOCC1)c1ccccc1 (stereo not given),-1.9,-30.7,-2.2,-24.3,-9.5
Cc1ccn2cc(C(=O)Nc3ccccc3N3CCOCC3)nc2c1,17.8,-26.1,-4.0,-12.7,-3.5
CCc1c(C(=O)N/N=C/c2sccc2C)nnn1-c1nonc1N,13.6,-5.2,-3.8,11.9,-7.7
O=C(O)c1ccccc1NC(=O)c1cc(-c2ccccc2)nc2ccccc12,57.3*,-25.0,-7.8,-16.9,-8.5
Cc1ccc(S(=O)(=O)Nc2cccnc2)cc1,-0.1,-3.8,12.5,-6.1,-3.8
O=C(c1ccc2c3c(cccc13)C(=O)N(O)C2=O)N1CCCCC1,71.8*,7.2,-2.4,-3.4,-0.8
CCn1c(Cc2ccccc2)nnc1SCC(=O)c1c(N)n(C2CC2)c(=O)[nH]c1=O,0.1,-1.9,x,-11.7,-5.2
CC1=C(C(N)=O)C(c2ccc(Br)cc2)n2nc(CCCO)nc2N1 (stereo not given),-5.7,-23.1,-4.9,-0.2,-7.2
Cc1cnc(NC(=O)c2cc(-c3ccccc3)nn2-c2ccccc2)s1,x,x,x,x,-3.3
C1=C(c2ccc(-c3ccccc3)cc2)Nc2ncnn2C1c1ccco1 (stereo not given),x,x,25.6*,x,-3.2
CN(CCc1ccccn1)C(=O)[C@@H](Cc1ccccc1)NC(=O)[C@H]1O[C@@H](n2ccc(=O)[nH]c2=O)[C@H](O)[C@@H]1O,x,x,x,x,-4.1
CC(C(=O)Nc1cccnc1)c1ccc([N+](=O)[O-])cc1 (stereo not given),11.5,-2.6,1.0,-8.7,-2.4
COCCN(C(=O)c1ccccc1F)c1nnc(-c2ccc(OC)cc2)s1,20.1,-19.9,16.1,-24.1,-10.7
Cc1ccc(-c2nc3cccnc3s2)cc1NS(=O)(=O)c1ccc2c(c1)OCCO2,18.9,-24.8,5.1,-14.9,x
COc1ccc2nc(NC(=O)Nc3ccccc3OC)sc2c1,66.0*,13.5,23.2,-11.9,-8.1
COc1ccc2nc(C)cc(SCC(=O)NNC(=O)COc3ccc(C)cc3)c2c1,32.8,6.1,-5.0,7.4,-6.9
COc1cccc(Nc2nn3c(=O)c4ccccc4nc3s2)c1,38.5*,14.3,x,-13.9,x
SMILES,OX1R antag-1,OX1R antag-2,GPR7 antag,CHO parental Ca,GalR3 antagonist
CCn1ncc(Br)c1C(=O)Nc1ccc(-c2ccno2)cc1,22.9,-20.7,-9.3,-6.3,0.5
CSc1cccc(NC(=O)C(=O)NCc2ccccc2)c1,11.0,-8.9,-13.0,28.4*,-5.3
O=C1NC(=S)NC1=Cc1ccc2c(c1)CCC2,x,x,x,x,-4.8
CC1CCCCN1C(=O)C1CCN(c2nc(-c3ccccc3)nc3c2CCC3)CC1 (stereo not given),20.8,-25.3,-17.1,-15.4,-6.8
CC(C)(C)c1cc(NCCCn2ccnc2)n2ncc(-c3ccc(Cl)cc3)c2n1,6.2,-30.3,0.8,-26.1,-7.3
COc1cc(/C=C2/SC(=S)N(Cc3ccccc3)C2=O)cc(Cl)c1O,-12.0,95.5*,89.2*,67.0*,-11.5
Nn1c(-c2ccccc2)nc2cc(Cl)ccc2c1=O,9.9,-11.2,-11.7,-8.7,-9.7
CC1(C)CSC(=NCCc2ccccc2)N1C(=O)c1ccc(C#N)cc1,13.8,-11.6,20.1*,-8.6,-2.1
CSC(=Cc1ccc(C(=O)c2ccc(C)cc2)n1C)S(C)=O (stereo not given),x,x,x,x,-5.2
COc1cc(NC(=O)[C@H]2CCCN2S(=O)(=O)c2cccc3cccnc23)cc(OC)c1OC,40.8,-15.3,x,-18.6,-5.8
O=C(OCC(=O)N1CCN(C(=O)c2ccco2)CC1)c1ccccc1OCc1ccc(Cl)cc1,14.6,-26.4,27.7*,-26.6,-3.0
Cc1ccc(N=Nc2ccc(O)cc2)c(Br)c1,3.2,3.6,-3.1,56.0*,-11.6
O=C(NCc1ccccc1)c1ccc(-c2ccccc2F)o1,58.6*,-12.1,-8.8,4.2,-8.8
COc1ccc(CCNC(=O)c2ccccc2NC(=O)C2=C(C)OCCS2)c(OC)c1,64.0*,-10.4,2.1,-7.5,-5.3
COc1ccc(C)cc1N=Nc1ccc(O)c2ncccc12,x,x,-13.0,x,-4.6
COc1cc(C[C@@H]2C(=O)OC[C@H]2Cc2ccc(OC)c(OC)c2)ccc1O,12.1,32.6,x,12.8,102.3*
O=C(CSc1ccccn1)NC1CCCC1,7.3,-16.0,10.4,-14.2,x
COc1ccc(C(=O)Nc2cccc3c2CCCC3)c(OC)c1,57.4*,17.6,x,-38.0,-0.5
Cc1ccccc1Nc1ccc2nonc2c1[N+](=O)[O-],x,x,-5.0,x,-9.9
CCOC(=O)CC1C(=O)NCCN1c1nc2ccc(C)cn2c(=O)c1/C=C1\SC(=S)N(C(C)CC)C1=O (stereo not given),-0.5,28.3,4.4,22.4,x
O=S(=O)(Nc1ccccc1OC(F)F)c1ccc(S(=O)(=O)N2CCCC2)cc1,30.6*,8.3,x,-11.3,-8.0
Cc1c(C(=O)Nc2ccccn2)oc2c(Cl)cccc12,34.4*,-24.8,x,-47.2,-6.3
COC(=O)Cc1c(C)c2ccc(OCC(=O)N3CCC(C)CC3)c(C)c2oc1=O,33.6,-11.7,3.8,-16.8,-2.8
